According to ChEMBL document CHEMBL5724801, “EUbOPEN Chemogenomics Library - Multiplex” (2024):
Where “and” joins values, the source holds several entries; their conditions need not be identical. Equal values may be shown once.

Assays:
Type in all cases: toxicity, cell-based
[1] = tested on: HEK-293T; assay: Multiplex assay against HEK293T; conditions: human
In short: (§1)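 On a CQ1 microscope at 37°C and 5% CO2, live cells were imaged after compound addition. They had been stained at seeding with Hoechst33342, BioTracker Green Microtubule Cytoskeleton Dye, MitoTracker Red and Annexin V Alexa Fluor 680. CellPathfinder machine-learning gating assigned cells to Hoechst high-intensity objects or normal cells, normal cells to healthy, pyknosed or fragmented nuclei, and pyknosed cells to mitotic or apoptotic. Tubulin, mitochondrial-mass and membrane-permeability phenotypes are per cents of healthy-nucleus cells.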

[2] = tested on: Fibroblast; assay: Multiplex assay against human fibroblast; in short: as §1
[3] = tested on: U2OS; assay: Multiplex assay against U2OS; conditions: human; in short: as §1
[4] = 12 h, 1 µM, compound concentration 1 uM
[5] = 12 h, 10 µM, compound concentration 10 uM
[6] = 24 h, 1 µM, compound concentration 1 uM
[7] = 24 h, 10 µM, compound concentration 10 uM
[8] = 48 h, 1 µM, compound concentration 1 uM
[9] = 48 h, 10 µM, compound concentration 10 uM

## C=CCN1C[C@H](C(=O)N(CCCN(C)C)C(=O)NCC)C[C@@H]2c3cccc4[nH]cc(c34)C[C@H]21 [CABERGOLINE]
[1]; [4]
  Population Apoptotic (%): 36% and 37%
  Population Fragmented Nuclei (%): 4% and 5%
  Population Healthy Nuclei (%): 76% and 79%
  Population Hoechst High Intensity Objects (%): 8%
  Population Membrane Permeable-Phenotype (%): 0%
  Population Mitochondria Different-Phenotype (%): 51% and 68%
  Population Mitotic Cells (%): 63% and 62%
  Population Normal (%): 91%
  Population Pyknosed Nuclei (%): 18% and 14%
  Population Tubulin-Different-Phenotype (%): 41% and 24%
  Total Cell Count: 370 and 322
[1]; [5]
  Population Apoptotic (%): 53% and 60%
  Population Fragmented Nuclei (%): 8% and 6%
  Population Healthy Nuclei (%): 76% and 78%
  Population Hoechst High Intensity Objects (%): 12% and 8%
  Population Membrane Permeable-Phenotype (%): 0%
  Population Mitochondria Different-Phenotype (%): 65% and 81%
  Population Mitotic Cells (%): 46% and 40%
  Population Normal (%): 87% and 91%
  Population Pyknosed Nuclei (%): 14%
  Population Tubulin-Different-Phenotype (%): 54% and 55%
  Total Cell Count: 438 and 371
[1]; [6]
  Population Apoptotic (%): 43% and 40%
  Population Fragmented Nuclei (%): 9% and 6%
  Population Healthy Nuclei (%): 80% and 83%
  Population Hoechst High Intensity Objects (%): 4% and 6%
  Population Membrane Permeable-Phenotype (%): 1% and 0%
  Population Mitochondria Different-Phenotype (%): 29% and 46%
  Population Mitotic Cells (%): 56% and 59%
  Population Normal (%): 95% and 93%
  Population Pyknosed Nuclei (%): 10% and 9%
  Population Tubulin-Different-Phenotype (%): 20% and 19%
  Total Cell Count: 512 and 406
[1]; [7]
  Population Apoptotic (%): 37% and 42%
  Population Fragmented Nuclei (%): 10%
  Population Healthy Nuclei (%): 77% and 79%
  Population Hoechst High Intensity Objects (%): 8% and 12%
  Population Membrane Permeable-Phenotype (%): 0%
  Population Mitochondria Different-Phenotype (%): 51% and 64%
  Population Mitotic Cells (%): 62% and 57%
  Population Normal (%): 91% and 87%
  Population Pyknosed Nuclei (%): 11% and 9%
  Population Tubulin-Different-Phenotype (%): 48% and 43%
  Total Cell Count: 556 and 425
[1]; [8]
  Population Apoptotic (%): 13% and 35%
  Population Fragmented Nuclei (%): 12% and 11%
  Population Healthy Nuclei (%): 80% and 81%
  Population Hoechst High Intensity Objects (%): 4% and 3%
  Population Membrane Permeable-Phenotype (%): 1%
  Population Mitochondria Different-Phenotype (%): 21% and 23%
  Population Mitotic Cells (%): 86% and 65%
  Population Normal (%): 95% and 96%
  Population Pyknosed Nuclei (%): 7% and 6%
  Population Tubulin-Different-Phenotype (%): 16% and 10%
  Total Cell Count: 763 and 633
[1]; [9]
  Population Apoptotic (%): 26% and 43%
  Population Fragmented Nuclei (%): 13% and 10%
  Population Healthy Nuclei (%): 76% and 82%
  Population Hoechst High Intensity Objects (%): 5% and 6%
  Population Membrane Permeable-Phenotype (%): 0%
  Population Mitochondria Different-Phenotype (%): 35% and 32%
  Population Mitotic Cells (%): 73% and 56%
  Population Normal (%): 94% and 93%
  Population Pyknosed Nuclei (%): 9% and 6%
  Population Tubulin-Different-Phenotype (%): 25% and 20%
  Total Cell Count: 786 and 676
[2]; [4]
  Population Apoptotic (%): 69% and 35%
  Population Fragmented Nuclei (%): 13% and 20%
  Population Healthy Nuclei (%): 78% and 46%
  Population Hoechst High Intensity Objects (%): 6%
  Population Membrane Permeable-Phenotype (%): 0% and 4%
  Population Mitochondria Different-Phenotype (%): 2% and 1%
  Population Mitotic Cells (%): 30% and 64%
  Population Normal (%): 93%
  Population Tubulin-Different-Phenotype (%): 26% and 25%
  Total Cell Count: 186 and 144
[2]; [5]
  Population Apoptotic (%): 50% and 35%
  Population Fragmented Nuclei (%): 25% and 44%
  Population Healthy Nuclei (%): 64% and 39%
  Population Hoechst High Intensity Objects (%): 3% and 5%
  Population Membrane Permeable-Phenotype (%): 0% and 6%
  Population Mitochondria Different-Phenotype (%): 11% and 10%
  Population Mitotic Cells (%): 50% and 64%
  Population Normal (%): 96% and 94%
  Population Pyknosed Nuclei (%): 10% and 16%
  Population Tubulin-Different-Phenotype (%): 46% and 53%
  Total Cell Count: 248 and 178
[2]; [6]
  Population Apoptotic (%): 68% and 44%
  Population Fragmented Nuclei (%): 15% and 24%
  Population Healthy Nuclei (%): 74% and 46%
  Population Hoechst High Intensity Objects (%): 4% and 6%
  Population Membrane Permeable-Phenotype (%): 1% and 3%
  Population Mitochondria Different-Phenotype (%): 3%
  Population Mitotic Cells (%): 31% and 55%
  Population Normal (%): 95% and 93%
  Population Pyknosed Nuclei (%): 10% and 29%
  Population Tubulin-Different-Phenotype (%): 33% and 39%
  Total Cell Count: 198 and 132
[2]; [7]
  Population Apoptotic (%): 73% and 43%
  Population Fragmented Nuclei (%): 28% and 43%
  Population Healthy Nuclei (%): 65% and 46%
  Population Hoechst High Intensity Objects (%): 1% and 10%
  Population Membrane Permeable-Phenotype (%): 0% and 2%
  Population Mitochondria Different-Phenotype (%): 7% and 5%
  Population Mitotic Cells (%): 26% and 56%
  Population Normal (%): 98% and 89%
  Population Pyknosed Nuclei (%): 5% and 9%
  Population Tubulin-Different-Phenotype (%): 44% and 53%
  Total Cell Count: 274 and 181
[2]; [8]
  Population Apoptotic (%): 56% and 58%
  Population Fragmented Nuclei (%): 15% and 24%
  Population Healthy Nuclei (%): 75% and 54%
  Population Hoechst High Intensity Objects (%): 5% and 7%
  Population Membrane Permeable-Phenotype (%): 0% and 6%
  Population Mitochondria Different-Phenotype (%): 6% and 1%
  Population Mitotic Cells (%): 43% and 41%
  Population Normal (%): 94% and 92%
  Population Pyknosed Nuclei (%): 8% and 21%
  Population Tubulin-Different-Phenotype (%): 34% and 33%
  Total Cell Count: 189 and 156
[2]; [9]
  Population Apoptotic (%): 72% and 46%
  Population Fragmented Nuclei (%): 24% and 52%
  Population Healthy Nuclei (%): 68% and 37%
  Population Hoechst High Intensity Objects (%): 4% and 5%
  Population Membrane Permeable-Phenotype (%): 1% and 6%
  Population Mitochondria Different-Phenotype (%): 4% and 11%
  Population Mitotic Cells (%): 27% and 53%
  Population Normal (%): 95% and 94%
  Population Pyknosed Nuclei (%): 6% and 9%
  Population Tubulin-Different-Phenotype (%): 46% and 44%
  Total Cell Count: 282 and 170
[3]; [4]
  Population Apoptotic (%): 86% and 57%
  Population Fragmented Nuclei (%): 13% and 9%
  Population Healthy Nuclei (%): 72% and 84%
  Population Hoechst High Intensity Objects (%): 2% and 3%
  Population Membrane Permeable-Phenotype (%): 3% and 8%
  Population Mitochondria Different-Phenotype (%): 1% and 4%
  Population Normal (%): 97% and 96%
  Population Pyknosed Nuclei (%): 13% and 5%
  Population Tubulin-Different-Phenotype (%): 1% and 5%
  Total Cell Count: 228 and 129
[3]; [5]
  Population Apoptotic (%): 69% and 64%
  Population Fragmented Nuclei (%): 35% and 17%
  Population Healthy Nuclei (%): 52% and 70%
  Population Hoechst High Intensity Objects (%): 3% and 2%
  Population Membrane Permeable-Phenotype (%): 15% and 13%
  Population Mitochondria Different-Phenotype (%): 9% and 21%
  Population Mitotic Cells (%): 30% and 35%
  Population Normal (%): 96% and 97%
  Population Pyknosed Nuclei (%): 11% and 12%
  Population Tubulin-Different-Phenotype (%): 11% and 9%
  Total Cell Count: 228 and 143
[3]; [6]
  Population Apoptotic (%): 82% and 64%
  Population Fragmented Nuclei (%): 15% and 7%
  Population Healthy Nuclei (%): 74% and 83%
  Population Hoechst High Intensity Objects (%): 3% and 1%
  Population Membrane Permeable-Phenotype (%): 1% and 9%
  Population Mitochondria Different-Phenotype (%): 1% and 4%
  Population Mitotic Cells (%): 17% and 35%
  Population Normal (%): 96% and 98%
  Population Pyknosed Nuclei (%): 10% and 8%
  Population Tubulin-Different-Phenotype (%): 0% and 6%
  Total Cell Count: 295 and 162
[3]; [7]
  Population Apoptotic (%): 65% and 88%
  Population Fragmented Nuclei (%): 33% and 14%
  Population Healthy Nuclei (%): 54% and 75%
  Population Hoechst High Intensity Objects (%): 3% and 2%
  Population Membrane Permeable-Phenotype (%): 10% and 13%
  Population Mitochondria Different-Phenotype (%): 5% and 12%
  Population Normal (%): 96% and 97%
  Population Pyknosed Nuclei (%): 11% and 10%
  Population Tubulin-Different-Phenotype (%): 4% and 10%
  Total Cell Count: 228 and 165
[3]; [8]
  Population Apoptotic (%): 88% and 93%
  Population Fragmented Nuclei (%): 13%
  Population Healthy Nuclei (%): 77% and 73%
  Population Hoechst High Intensity Objects (%): 2% and 3%
  Population Membrane Permeable-Phenotype (%): 5% and 4%
  Population Mitochondria Different-Phenotype (%): 1% and 4%
  Population Mitotic Cells (%): 11% and 6%
  Population Normal (%): 97% and 96%
  Population Pyknosed Nuclei (%): 8% and 13%
  Population Tubulin-Different-Phenotype (%): 3%
  Total Cell Count: 405 and 221
[3]; [9]
  Population Apoptotic (%): 86% and 87%
  Population Fragmented Nuclei (%): 30% and 13%
  Population Healthy Nuclei (%): 57% and 66%
  Population Hoechst High Intensity Objects (%): 3% and 4%
  Population Membrane Permeable-Phenotype (%): 7% and 9%
  Population Mitochondria Different-Phenotype (%): 1% and 9%
  Population Mitotic Cells (%): 13% and 12%
  Population Normal (%): 96% and 95%
  Population Pyknosed Nuclei (%): 12% and 20%
  Population Tubulin-Different-Phenotype (%): 3% and 5%
  Total Cell Count: 303 and 206
